Results as given in EPA's CvTdb concentration-time database.

Key:
[1] = system: Rat; assay: concentration in plasma after dosing; details: dosed: 2-Hydroxy-4-methoxybenzophenone, 250 mg/kg, oral, Female, F344
[2] = system: Mouse; assay: concentration in plasma after dosing; details: 2.5 min; dosed: 2-Hydroxy-4-methoxybenzophenone; 250 mg/kg; oral; Male; B6C3F1
[3] = system: Rat; assay: concentration in plasma after dosing; details: dosed: 2-Hydroxy-4-methoxybenzophenone, 500 mg/kg, oral, Female, F344
[4] = system: Rat; assay: concentration in plasma after dosing; details: dosed: 2-Hydroxy-4-methoxybenzophenone, 100 mg/kg, oral, Female, F344
[5] = system: Rat; assay: concentration in brain after dosing; details: 6 h; dosed: alpha-Thujone; 50 mg/kg; oral; Female; Harlan Sprague Dawley
[6] = system: Rat; assay: concentration in brain after dosing; details: 0.5 h; dosed: alpha-Thujone; 25 mg/kg; oral; Female; Harlan Sprague Dawley
[7] = system: Rat; assay: concentration in brain after dosing; details: 2 min; dosed: alpha-Thujone; 50 mg/kg; oral; Female; Harlan Sprague Dawley
[8] = system: Rat; assay: concentration in plasma after dosing; details: 6 h; dosed: alpha-Thujone; 50 mg/kg; oral; Female; Harlan Sprague Dawley
[9] = system: Rat; assay: concentration in brain after dosing; details: 1.5 h; dosed: alpha-Thujone; 25 mg/kg; oral; Male; Harlan Sprague Dawley
[10] = system: Rat; assay: concentration in brain after dosing; details: 6 h; dosed: alpha-Thujone; 25 mg/kg; oral; Male; Harlan Sprague Dawley
[11] = system: Rat; assay: concentration in plasma after dosing; details: 10 min; dosed: alpha-Thujone; 25 mg/kg; oral; Male; Harlan Sprague Dawley
[12] = system: Rat; assay: concentration in brain after dosing; details: 0.5 h; dosed: alpha-Thujone; 50 mg/kg; oral; Male; Harlan Sprague Dawley
[13] = system: Rat; assay: concentration in kidney after dosing; details: 192 h; dosed: Perfluorohexane-1-sulphonic acid – potassium salt; 16 mg/kg; oral; Female; F344
[14] = system: Rat; assay: concentration in liver after dosing; details: 1200 h; dosed: Perfluorohexane-1-sulphonic acid – potassium salt; 16 mg/kg; oral; Male; Harlan Sprague Dawley
[15] = system: Rat; assay: concentration in kidney after dosing; details: 12 h; dosed: Perfluorohexane-1-sulphonic acid – potassium salt; 16 mg/kg; oral; Female; Harlan Sprague Dawley
[16] = system: Rat; assay: concentration in kidney after dosing; details: 3 h; dosed: Perfluorohexane-1-sulphonic acid – potassium salt; 16 mg/kg; oral; Female; Harlan Sprague Dawley
[17] = system: Rat; assay: concentration in plasma after dosing; details: 40 h; dosed: Pyridine; 100 mg/kg; oral; Male; F344
[18] = system: Rat; assay: concentration in plasma after dosing; details: 2 h; dosed: Pyridine; 5 mg/kg; oral; Male; F344
[19] = system: Rat; assay: concentration in plasma after dosing; details: 2 h; dosed: Pyridine; 5 mg/kg; oral; Male; F344; remark: listed apart in the source
[20] = system: Rat; assay: concentration in plasma after dosing; details: dosed: Methyleugenol, 37 mg/kg, oral, Male, F344/N
[21] = system: Rat; assay: concentration in plasma after dosing; details: dosed: Methyleugenol, 37 mg/kg, oral, Female, F344/N
[22] = system: Hamster; assay: concentration in plasma after dosing; details: dosed: 2,4-Dichlorophenoxyacetic acid, 8.0 mg/kg, iv, Male, Syrian Golden
In short: (§1)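 Points were largely digitised from plot screenshots with WebPlotDigitizer or otherwise copied from tables, and they remain in the units each source reported. They come from published in vivo toxicokinetic studies and two structured collections. Sampling and analytical methods follow each source and were often not reported.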

[23] = system: Hamster; assay: concentration in plasma after dosing; details: dosed: 2,4-Dichlorophenoxyacetic acid, Male, Syrian Golden
In short: as §1

[24] = system: Hamster; assay: concentration in plasma after dosing; details: dosed: 2,4-Dichlorophenoxyacetic acid, 40 mg/kg, oral, Male, Syrian Golden
In short: as §1

[25] = system: Rat; assay: concentration in plasma after dosing; details: 0.5 h; dosed: Primidone; 130 mg/kg; oral; Male; Harlan Sprague Dawley
[26] = system: Rat; assay: concentration in plasma after dosing; details: 12 h; dosed: Primidone; 130 mg/kg; oral; Female; F344
[27] = system: Rat; assay: concentration in plasma after dosing; details: 1.5 h; dosed: Primidone; 80 mg/kg; oral; Female; F344
[28] = system: Rat; assay: concentration in plasma after dosing; details: 0.25 h; dosed: Primidone; 30 mg/kg; oral; Female; F344

O=C(c1ccccc1)c1ccc(O)cc1O [2,4-Dihydroxybenzophenone]
Details	concentration in plasma [ng/mL]
[1], 3 h	148
[1], 10 min	119
[3], 0.5 h	669
[3], 12 h	198
[4], 0.25 h	165
[4], 4 h	105

Details	concentration in plasma [ng/mL]
[2]	149

CC(C)[C@]12CC(=O)[C@H](C)[C@H]1C2 [alpha-Thujone]
Details	concentration in brain [ng/g]	concentration in plasma [ng/mL]
[5]	200	–
[6]	987	–
[7]	87.7	–
[8]	–	162
[9]	388	–
[10]	117	–
[11]	–	248
[12]	5490	–

O=S(=O)([O-])C(F)(F)C(F)(F)C(F)(F)C(F)(F)C(F)(F)C(F)(F)F.[K+] [Perfluorohexane-1-sulphonic acid – potassium salt]
Details	concentration in kidney [ng/g]	concentration in liver [ng/g]
[13]	16700	–
[14]	–	15500
[15]	31200	–
[16]	42800	–

c1ccncc1 [Pyridine]
Details	concentration in plasma [ng/mL]
[17]	20000
[18]	2730
[19]	2710

C=CCc1ccc(OC)c(OC)c1 [Methyleugenol]
concentration in plasma [ng/mL]
Details	1.5 h	6 h	8 h	10 min
[20]	148	–	8.19	–
[21]	–	6.14	–	424

O=C(O)COc1ccc(Cl)cc1Cl [2,4-Dichlorophenoxyacetic acid]
concentration in plasma [ng/mL]
Details	[22]	[24]
0.25 h	–	70500
0.5 h	–	36800
1 h	–	80100
1.5 h	327	14000
2 h	159	20500
2.5 min	127000	–
4 h	–	2580
5 min	68500	102000
10 min	43200	–
20 min	15900	–
40 min	2690	–

concentration in plasma [ng/mL], [23]
Details	2.0 mg/kg	8.0 mg/kg	40 mg/kg
0.25 h, iv	–	21300	–
0.25 h, oral	7560	16500	68500
0.5 h, oral	–	3990	84200
1 h, iv	–	1050	–
1 h, oral	–	5860	19100
1.5 h, iv	–	915	–
1.5 h, oral	–	1080	29600
2 h, iv	–	186	–
2 h, oral	–	1120	25400
2.5 h, oral	1930	–	–
2.5 min, iv	–	127000	–
2.5 min, oral	217	–	–
4 h, oral	–	820	2830
5 min, iv	–	77100	–
5 min, oral	453	19500	81600
6 h, oral	–	1350	2700
10 min, iv	–	42400	–
10 min, oral	2080	–	–
20 min, iv	–	20700	–
40 min, iv	–	3980	–

CCC1(c2ccccc2)C(=O)NCNC1=O [Primidone]
Details	concentration in plasma [ng/mL]
[25]	47000
[26]	3100
[27]	70300
[28]	15100
